From ChEMBL document CHEMBL1132154, “Novel partial agonists for the histamine H(3) receptor with high in vitro and in vivo activity” (J Med Chem, 1999) come the findings set out here.

Structures are written as SMILES.

Test [1] addresses Histamine H3 receptor (Mus musculus) (UniProt P58406). The test can be described thus: In vivo intrinsic activity against histamine H3 receptor in mice after peroral administration. The test is classed as organism-based. The gist of the method: (§1)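 Swiss mice dosed orally with compounds as a methylcellulose suspension; brain histamine turnover assessed from increased (antagonist) or decreased (agonist) cerebral cortex N-methylhistamine level; intrinsic activity from modulation of this metabolite level; at least in triplicate.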

Test [2] deals with T1, Histamine H3 receptor (Rattus norvegicus, UniProt Q9QYN8). The test can be described thus: In vitro intrinsic activity against histamine H3 receptor from synaptosomes of rat cerebral cortex. The class given is subcellular, Brain. The gist of the method: (§2)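 Rat cerebral cortex synaptosomes; K+-evoked depolarization-induced [3H]histamine release measured for H3 agonist and antagonist activity; intrinsic activity derived from this preparation; at least triplicate.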

The target of test [3] is Histamine H2 receptor (Cavia porcellus) (UniProt P47747). The test can be described thus: Antagonist activity against histamine H2 receptor in guinea pig atrium. The following applies: Cardiac atrium. The test is classed as functional, tissue-based. The essentials: (§3)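 Isolated guinea pig tissues: H1 activity on ileum, H2 activity on spontaneously beating right atrium, by standard functional methods; each test at least in triplicate; exact type of interaction not determined in every case.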

The target in test [4] is Histamine H1 receptor (Cavia porcellus) (UniProt P31389). The test can be described thus: Antagonist activity against histamine H1 receptor in guinea pig ileum. The class given is functional, tissue-based. The gist of the method: as §3
Test [5] concerns the target T1, Histamine H3 receptor. In words: (§4) In vitro binding affinity against histamine H3 receptor from synaptosomes of rat cerebral cortex. The test is classed as subcellular, Brain.
For test [6], the target named is Histamine H3 receptor (Mus musculus) (UniProt P58406). In words: In vivo agonistic activity against histamine H3 receptor in mice after peroral administration. The class given is functional, organism-based. The gist of the method:
as §1

Test [7] deals with T1, Histamine H3 receptor. Described as §4. The class given is subcellular, Brain. The essentials: as §2
This is another data set of the same source.

For test [8], the target named is T1, Histamine H3 receptor. The test can be described thus: Antagonist activity against histamine H3 receptor on synaptosomes of rat cerebral cortex. The test is classed as functional, subcellular, Brain. The gist of the method: as §2
The target of test [9] is Histamine H3 receptor (Cavia porcellus) (UniProt Q9JI35). In words: Antagonist activity against histamine H3 receptor in guinea pig ileum. The class given is functional, tissue-based. The essentials:
(§5)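 Isolated guinea pig ileum segments, electrically evoked twitches; H3 antagonism from concentration-dependent inhibition of twitches by (R)-α-methylhistamine in presence of antagonist; agonist activity from concentration–response curves of the test compound in place of (R)-α-methylhistamine; each experiment at least in triplicate.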

For test [10] the target is unchanged. The test can be described thus: Binding affinity for guinea pig ileum histamine H3 receptor. The test is classed as tissue-based. The essentials: as §5

Sequence of Histamine H2 receptor (Cavia porcellus) (P47747 whole entry): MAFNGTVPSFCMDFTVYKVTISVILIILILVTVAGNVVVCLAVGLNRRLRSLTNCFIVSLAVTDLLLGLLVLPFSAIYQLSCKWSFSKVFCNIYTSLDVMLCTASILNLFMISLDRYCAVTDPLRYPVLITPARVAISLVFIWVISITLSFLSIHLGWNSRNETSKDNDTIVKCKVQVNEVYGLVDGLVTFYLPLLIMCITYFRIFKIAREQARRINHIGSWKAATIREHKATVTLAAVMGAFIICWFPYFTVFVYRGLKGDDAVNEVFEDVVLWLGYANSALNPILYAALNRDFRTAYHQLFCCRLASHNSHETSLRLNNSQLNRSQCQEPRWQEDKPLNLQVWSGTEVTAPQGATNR
Sequence of Histamine H1 receptor (Cavia porcellus) (P31389 whole entry): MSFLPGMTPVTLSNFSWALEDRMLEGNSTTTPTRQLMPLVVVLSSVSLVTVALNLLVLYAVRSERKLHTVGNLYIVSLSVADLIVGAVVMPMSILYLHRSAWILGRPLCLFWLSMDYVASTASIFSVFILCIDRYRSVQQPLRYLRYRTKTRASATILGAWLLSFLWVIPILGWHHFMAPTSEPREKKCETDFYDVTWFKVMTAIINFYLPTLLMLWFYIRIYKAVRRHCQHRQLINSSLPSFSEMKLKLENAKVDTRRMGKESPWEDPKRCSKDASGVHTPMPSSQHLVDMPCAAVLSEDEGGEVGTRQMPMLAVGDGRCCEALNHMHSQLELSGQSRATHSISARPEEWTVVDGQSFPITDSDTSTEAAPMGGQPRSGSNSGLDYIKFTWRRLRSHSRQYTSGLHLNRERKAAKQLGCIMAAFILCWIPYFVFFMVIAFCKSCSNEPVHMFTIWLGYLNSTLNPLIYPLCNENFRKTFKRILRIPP
Sequence of Histamine H3 receptor (Cavia porcellus) (Q9JI35 whole entry): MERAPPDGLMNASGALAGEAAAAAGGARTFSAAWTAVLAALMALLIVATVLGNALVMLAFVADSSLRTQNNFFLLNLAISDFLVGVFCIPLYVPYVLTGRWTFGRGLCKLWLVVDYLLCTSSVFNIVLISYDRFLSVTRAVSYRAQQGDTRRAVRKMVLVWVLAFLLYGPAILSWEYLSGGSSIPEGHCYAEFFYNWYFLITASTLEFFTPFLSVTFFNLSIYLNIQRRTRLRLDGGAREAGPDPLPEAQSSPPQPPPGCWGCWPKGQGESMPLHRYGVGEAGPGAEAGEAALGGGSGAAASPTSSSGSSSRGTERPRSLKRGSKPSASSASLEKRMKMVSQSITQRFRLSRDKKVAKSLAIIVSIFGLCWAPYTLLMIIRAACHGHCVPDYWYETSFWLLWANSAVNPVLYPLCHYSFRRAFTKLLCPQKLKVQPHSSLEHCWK
Sequence of Histamine H3 receptor (Mus musculus) (P58406 whole entry): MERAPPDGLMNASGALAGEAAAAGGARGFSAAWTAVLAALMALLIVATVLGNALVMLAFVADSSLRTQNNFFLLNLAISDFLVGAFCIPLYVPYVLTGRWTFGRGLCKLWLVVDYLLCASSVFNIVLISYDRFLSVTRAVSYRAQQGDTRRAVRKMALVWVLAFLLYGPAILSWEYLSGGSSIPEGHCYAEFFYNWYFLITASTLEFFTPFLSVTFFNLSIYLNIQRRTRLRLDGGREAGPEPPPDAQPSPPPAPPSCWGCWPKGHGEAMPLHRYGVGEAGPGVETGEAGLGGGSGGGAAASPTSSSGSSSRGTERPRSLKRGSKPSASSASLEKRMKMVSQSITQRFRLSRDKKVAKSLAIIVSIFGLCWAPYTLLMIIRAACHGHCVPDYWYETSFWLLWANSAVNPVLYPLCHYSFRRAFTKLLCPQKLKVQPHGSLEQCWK
T1 sequence (Q9QYN8 whole entry): as the sequence (P58406 whole entry) above, with A15T, T286A, G290A, H387R, V389I counted along it

With `CC(C)CCOCCCc1c[nH]cn1`, the Intrinsic activity amounted to 1 in test [1] and 0.22 at Histamine H3 receptor [2]. Moreover, the pkB in test [3] was 3.5; in test [4] it was 4.5; in test [9], 7.03. Moreover, the Ki (usually the dissociation constant of the complex between target and ligand, obtained from inhibition or displacement) was 0.014 µM at Histamine H3 receptor [5] and 0.0141 µM at Histamine H3 receptor [8]. The ED50 (in general, the dose at which the effect has come halfway, by size or by number of responders) in test [6] was 0.51 mg/kg. Further, the EC50 (as a rule, the concentration at which the effect is half-maximal) at Histamine H3 receptor [7] stood at 0.128 µM. Moreover, in [10], the Kb worked out at 0.093 µM.

With `CC(C)CNC(=O)OCCCc1c[nH]cn1`, the pkB was less than 4 in test [3], less than 4.5 in test [4] and 7.39 in test [9]. In addition, in [6], the 50% effective dose (ED50) was greater than 10 mg/kg. The Kb in [10] is 0.041 µM.

Regarding `CC(C)(C)CCNC(=O)OCCCc1c[nH]cn1.O=CC(=O)/C(O)=C/O`, the pkB amounted to 4.3 in test [3], 4.2 in [4] and 7.53 in [9]. Besides, the Kb in test [10] amounted to 0.03 µM.

As to `CC(C)(C)CNC(=O)OCCCc1c[nH]cn1.O.O=C(O)C(=O)O`, the Intrinsic activity amounted to 0.7 in [1] and 0.15 at Histamine H3 receptor [2]. The pkB was 3.2 in test [3], 3.5 in [4] and 7.4 in test [9]. The Ki on Histamine H3 receptor [5] is 0.023 µM; at Histamine H3 receptor [8], 0.0229 µM. In [6], this compound yielded an ED50 of 0.48 mg/kg. In addition, the Kb in test [10] stood at 0.04 µM.

`N=C(N)SCCc1c[nH]cn1` had an Intrinsic activity in test [1] of 1. Also, it took a dose of 1 mg/kg to reach the 50% effect level in test [6] (ED50). For the same compound, the Kb in [10] is 0.0066 µM.

`CC(C)NC(=O)OCCCc1c[nH]cn1.O=CC(=O)/C(O)=C/O`: the values for the pkB in test [3], in test [4] and in [9] were less than 4.3, less than 4 and 7.04, respectively. For the same compound, the inhibition constant (Ki) is 0.082 µM at Histamine H3 receptor [5] and 0.0813 µM at Histamine H3 receptor [8]. The compound also registered an ED50 in test [6] of 15 mg/kg. This compound also yielded a Kb in test [10] of 0.091 µM.

In test [1], `CC(C)(C)NC(=O)OCCCc1c[nH]cn1.O=CC(=O)/C(O)=C/O` displayed an Intrinsic activity of 0.7. Further, the pkB was less than 4 in test [3], less than 4 in [4] and 7.22 in test [9]. In test [6], this compound yielded a 50% effective dose (ED50) of 0.9 mg/kg. For the same compound, the Kb in test [10] is 0.06 µM.

`CC(C)(C)CCOCCCc1c[nH]cn1`: the figures for the Intrinsic activity (in test [1]; on Histamine H3 receptor [2]) were 1 and 0.55, respectively. Further, the pkB is less than 4 in test [3], 4.5 in test [4] and 7.38 in [9]. In addition, the Ki at Histamine H3 receptor [5] and on Histamine H3 receptor [8] was 0.01 µM in each case. The same compound registered an ED50 in [6] of 0.29 mg/kg. Also, the response at Histamine H3 receptor [7] was half-maximal at 0.045 µM (EC50). Moreover, the Kb in [10] was determined as 0.042 µM.

Consider `CC(C)(C)CC(C)(C)NC(=O)OCCCc1c[nH]cn1`, for which the pkB amounted to 4.3 in [3], 6 in [4] and 7.58 in test [9]. In addition, the Ki on Histamine H3 receptor [5] was 0.042 µM; on Histamine H3 receptor [8] it was 0.0417 µM. The compound further showed a Kb in [10] of 0.028 µM.

Take `CC(C)COCCCc1c[nH]cn1`: the Ki was 0.139 µM at Histamine H3 receptor [5] and 0.138 µM at Histamine H3 receptor [8]. The pkB in [9] stood at 6.64. In test [10], this compound had a Kb of 0.228 µM.

In [1], `CCC(C)(C)NC(=O)OCCCc1c[nH]cn1` returned an Intrinsic activity of 0.4. The pkB in test [3] is 3.5; in [4], 4.8; in test [9], 7.34. Also, the ED50 in [6] was 0.2 mg/kg. The compound also yielded a Kb in test [10] of 0.046 µM.

For `CC(C)CCCOCCCc1c[nH]cn1`, the Intrinsic activity is 0.6 in [1] and 0.25 on Histamine H3 receptor [2]. Also, the pkB in [3] was found to be 4.6; in [4], 5; in test [9], 7.89. For the same compound, the Ki on Histamine H3 receptor [5] was 0.0094 µM; on Histamine H3 receptor [8], 0.00933 µM. The same compound showed an ED50 in test [6] of 0.15 mg/kg. In addition, the Kb in test [10] amounted to 0.013 µM.
